Measurements as given in ChEMBL document CHEMBL1151731, “Targeting pro-invasive oncogenes with short chain fatty acid-hexosamine analogues inhibits the mobility of metastatic MDA-MB-231 breast cancer cells” (J Med Chem, 2008).
Each block holds one compound with its values, some of them ahead of it. Activity calls are given as the source filed them. The calls are words filed in the database; no cut-off is given here.

Experiments:
[1] = biological target: T1, Histone deacetylase (Homo sapiens) (UniProt Q13547+O15379+Q9UBN7+Q92769+Q9UQL6+Q8WUI4+Q9BY41+Q96DB2+P56524+Q9UKV0+Q969S8); assay: Inhibition of HDAC in human MDA-MB-231 cells assessed as increase in p21 mRNA level by qRT-PCR; type: cell-based
[2] = biological target: T1, Histone deacetylase (Homo sapiens); assay: Inhibition of HDAC in human MDA-MB-231 cells assessed as increase in histone H3 acetylation after 2 days by densitometry
MDA-MB-231 [3] = assay: Reduction of endogenous NFKB1 (p105) mRNA level in human MDA-MB-231 cells; type: functional, cell-based
[4] = biological target: T1, Histone deacetylase (Homo sapiens); assay: Inhibition of HDAC in human MDA-MB-231 cells assessed as decrease in MUC1 mRNA expression qRT-PCR; type: cell-based
MDA-MB-231 [5] = assay: Induction of salic acid production in human MDA-MB-231 cells by periodate-resorcinal assay; type: functional, cell-based
In short: (§1)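 Periodate-resorcinol assay for total sialic acid, adapted to small volumes. Treated cells were trypsinized, washed and resuspended in PBS, Coulter-counted, and lysed by three freeze-thaw cycles. Readings taken within five minutes. Molecules per cell calculated from the harvested cell number and a sialic acid standard curve run alongside. SEM, n ≥ 3.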

MDA-MB-231 [6] = assay: Antiproliferative activity against human MDA-MB-231 cells by Coulter counting analysis; type: functional, cell-based
In short: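 MDA-MB-231 cells grown in RPMI-1640 with 10% FBS and plated at 27000 cells/cm² with compound added at plating from EtOH stock (final EtOH 0.4% v/v). Incubated 3 days at 37 °C, 5% CO₂. Viable cells trypsinized and counted on a Coulter counter. SEM, n ≥ 3.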

MDA-MB-231 [7] = assay: Inhibition of human MDA-MB-231 cells migration at 50 uM by Boyden chamber assay; type: functional, cell-based
MDA-MB-231 [8] = assay: Inhibition of human MDA-MB-231 cells invasion at 50 uM by Boyden chamber assay; type: functional, cell-based
MDA-MB-231 [9] = assay: Suppression of pro-MMP9 mRNA level in human MDA-MB-231 cells after 3 days by qRT-PCR; type: functional, cell-based
In short: (§2)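 Cells exposed 3 days to compound. RNA extracted with Trizol, DNase-treated and column-purified. qRT-PCR with Ct measured in quadruplicate; relative expression by the 2^-ΔΔCt method. Products checked on agarose gel. SEM of independent experiments done in triplicate.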

MDA-MB-231 [10] = assay: Suppression of CXCR4 mRNA in human MDA-MB-231 cells after 3 days by qRT-PCR; type: functional, cell-based; in short: as §2
MDA-MB-231 [11] = assay: Effect on proteosomal activity of human MDA-MB-231 cells measured after 3 days in absence of epoxomicin; type: functional, cell-based
In short: (§3)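 Viable MDA-MB-231 cells (100000 in 100 µL RPMI) incubated with a succinyl luminogenic proteasome substrate; activity expressed as luminescence normalized to untreated controls. Analogue exposure 3 days; epoxomicin control exposure 6 h. SEM of independent experiments in triplicate.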

MDA-MB-231 [12] = assay: Inhibition of proteosomal activity of human MDA-MB-231 cells measured after 6 hrs in presence of epoxomicin; type: functional, cell-based; in short: as §3
MDA-MB-231 [13] = assay: Increase in sialic acid production in human MDA-MB-231 cells by periodate-resorcinal assay; type: functional, cell-based; in short: as §1
HEK AD293 (Homo sapiens) = assay: Inhibition of NF-kappaB transcriptional activity in human HEK AD293 cells by luciferase reporter gene assay
MDA-MB-231 [14] = assay: Suppression of MUC1 transcription in human MDA-MB-231 cells by qRT-PCR; type: functional, cell-based
In short: (§4)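 MDA-MB-231 RNA extracted with Trizol, DNase-treated and column-purified. qRT-PCR with Ct values in quadruplicate; relative expression by 2^-ΔΔCt from average Ct. Amplicons verified by agarose gel electrophoresis.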

MDA-MB-231 [15] = assay: Cytotoxicity against human MDA-MB-231 cells at >= 150 uM; type: functional, cell-based
MDA-MB-231 [16] = assay: Growth inhibition of human MDA-MB-231 cells after 3 to 5 days; type: functional, cell-based
In short: (§5)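 Proliferation followed over time up to 15 days in MDA-MB-231 cells (RPMI-1640, 10% FBS, 37 °C, 5% CO₂). Compound added at plating from EtOH stock, final EtOH 0.4% v/v. Data averaged from triplicate experiments.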

MDA-MB-231 [17] = assay: Growth inhibition of human MDA-MB-231 cells after 15 days; type: functional, cell-based; in short: as §5
MDA-MB-231 [18] = assay: Increase in MUC1 mRNA transcription in human MDA-MB-231 cells by qRT-PCR; type: functional, cell-based; in short: as §4
MDA-MB-231 [19] = assay: Enhancement of NFkappaB1 level in human MDA-MB-231 cells by qRT-PCR; type: functional, cell-based; in short: as §4
MDA-MB-231 [20] = assay: Downregulation of CXCR4 in human MDA-MB-231 cells by qRT-PCR; type: functional, cell-based
MDA-MB-231 [21] = assay: Increase in intracellular sialic acid production in human MDA-MB-231 cells at 50 mM; type: functional, cell-based
MDA-MB-231 [22] = assay: Increase in human MDA-MB-231 cells invasion at 10 mM; type: functional, cell-based
MDA-MB-231 [23] = assay: Increase in human MDA-MB-231 cells invasion at 30 mM; type: functional, cell-based
MDA-MB-231 [24] = assay: Decrease in MUC1 mRNA transcription in human MDA-MB-231 cells by qRT-PCR; type: functional, cell-based; in short: as §4
MDA-MB-231 [25] = assay: Inhibition of human MDA-MB-231 cells migration at 50 uM after 3 days by Boyden chamber assay; type: functional, cell-based
In short: (§6)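 Cells pretreated 2 or 3 days with compound (final EtOH 0.4% v/v), then trypsinized and resuspended in serum-free RPMI-1640. 50000 viable cells per chamber (equal loading confirmed by WST-8) in modified Boyden chambers. Migration measured through 8.0 µm pores toward a serum gradient; invasion through a Matrigel layer. After 24 h at 37 °C, cells were stained with Diff-Quik and counted. Viability rechecked by WST-8 at 24 h. SEM of technical replicates (n = 6 or 3); double-sided t test.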

MDA-MB-231 [26] = assay: Inhibition of human MDA-MB-231 cells invasion at 50 uM after 3 days by Boyden chamber assay; type: functional, cell-based; in short: as §6
MDA-MB-231 [27] = assay: Inhibition of human MDA-MB-231 cells invasion at 50 uM after 2 days by Boyden chamber assay; type: functional, cell-based; in short: as §6
MDA-MB-231 [28] = assay: Inhibition of human MDA-MB-231 cells invasion at 150 uM after 2 days by Boyden chamber assay; type: functional, cell-based; in short: as §6
MDA-MB-231 [29] = assay: Decrease in MMP9 gelatinase activity in human MDA-MB-231 cells after 3 days by Zymogram assay; type: functional, cell-based
HEK293 = assay: Inhibition of NF-kappaB transcriptional activity in human HEK AD293 cells at 125 uM by luciferase reporter gene assay; type: cell-based; design: scale not given: the % may be the effect or the level left
In short: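 HEK AD293 cells (DMEM, 10% FBS) lipofected with an NF-κB consensus luciferase reporter plus an equal mass of SV-promoter β-galactosidase plasmid. Replated after 24 h recovery and treated with compound. Luciferase read by chemiluminescence and β-galactosidase colorimetrically; activity expressed as their ratio. SEM of independent experiments in triplicate.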

MDA-MB-231 [30] = assay: Inhibition of NF-kappaB transcriptional activity in human MDA-MB-231 cells at 125 uM by luciferase reporter gene assay; type: cell-based; design: scale not given: the % may be the effect or the level left
In short: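 MDA-MB-231 cells electroporated with an NF-κB luciferase reporter plus an equal mass of SV-promoter β-galactosidase plasmid. Replated after 24 h recovery and treated with compound. NF-κB transactivation taken as the luciferase to β-galactosidase activity ratio. SEM of independent experiments in triplicate.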

MDA-MB-231 [31] = assay: Growth inhibition of human MDA-MB-231 cells assessed as rounded-up morphology after 3 days by phase contrast micrograph

- Activity [1]: Active
- Activity [2]: Active
SMILES: CCCC(=O)O

- Activity [1]: Active
- Activity [4]: inactive
- Activity [2]: Active
SMILES: CCCC(=O)OC[C@H]1OC(OC(=O)CCC)[C@@H](OC(=O)CCC)[C@@H](OC(=O)CCC)[C@@H]1OC(=O)CCC (stereo partly specified)
- Activity (MDA-MB-231 [3]): inactive
- Activity (MDA-MB-231 [5]): inactive
- Activity (MDA-MB-231 [6]): Active
- Activity (MDA-MB-231 [7]): inactive
- Activity (MDA-MB-231 [8]): inactive
- Activity (MDA-MB-231 [9]): Active
- Activity (MDA-MB-231 [10]): Active
- Activity (MDA-MB-231 [11]): inactive
- Activity (MDA-MB-231 [12]): Active

SMILES: CCCC(=O)OC1O[C@H](CO)[C@@H](OC(=O)CCC)[C@H](OC(=O)CCC)[C@@H]1NC(C)=O (stereo partly specified)
- Activity (MDA-MB-231 [13]): Active
- Activity (HEK AD293 (Homo sapiens)): inactive

SMILES: CCCC(=O)OC[C@H]1OC(O)[C@@H](NC(C)=O)[C@@H](OC(=O)CCC)[C@@H]1OC(=O)CCC (stereo partly specified)
- Activity (MDA-MB-231 [14]): Active
- Activity (MDA-MB-231 [13]): Active
- Activity (MDA-MB-231 [15]): Active

SMILES: CCCC(=O)OC[C@@H](OC(=O)CCC)[C@@H](OC(=O)CCC)[C@@H]1OC(OC(=O)CCC)(C(=O)OC)C[C@H](OC(=O)CCC)[C@@H]1NC(C)=O (stereo partly specified)
- Activity (MDA-MB-231 [16]): Active
- Activity (MDA-MB-231 [17]): inactive
- Activity (MDA-MB-231 [18]): Active
- Activity (MDA-MB-231 [19]): Active
- Activity (MDA-MB-231 [20]): Active

SMILES: CC(=O)N[C@H](C=O)[C@@H](O)[C@H](O)[C@H](O)CO
- Activity (MDA-MB-231 [21]): Active
- Activity (MDA-MB-231 [22]): Active
- Activity (MDA-MB-231 [23]): inactive

- Activity [1]: Active
- Activity [4]: Active
- Activity [2]: Active
SMILES: CCCC(=O)OC[C@H]1OC(OC(=O)CCC)[C@@H](NC(C)=O)[C@@H](OC(=O)CCC)[C@@H]1OC(=O)CCC (stereo partly specified)
- Activity (MDA-MB-231 [3]): Active
- Activity (MDA-MB-231 [24]): Active
- Activity (MDA-MB-231 [5]): Dose-dependent effect
- Activity (MDA-MB-231 [6]): Active
- Activity (MDA-MB-231 [25]): Active
- Activity (MDA-MB-231 [26]): Active
- Activity (MDA-MB-231 [27]): Active
- Activity (MDA-MB-231 [28]): Active
- Activity (MDA-MB-231 [29]): Dose-dependent effect
- Activity (MDA-MB-231 [9]): inactive
- Activity (MDA-MB-231 [10]): Active
- Activity (HEK293): 75%
- Activity (MDA-MB-231 [30]): 75%
- Activity (MDA-MB-231 [11]): inactive
- Activity (MDA-MB-231 [12]): Active
- Activity (MDA-MB-231 [31]): Active
